From ChEMBL document CHEMBL1138464, “Synthesis, conformation, and biological characterization of a sugar derivative of morphine that is a potent, long-lasting, and nontolerant antinociceptive” (J Med Chem, 2009)
The source made the active and inactive calls.

Legend:
Rattus norvegicus [1] = experiment: Antinociceptive activity in Sprague-Dawley rat assessed as effect on mechanical nociceptive threshold at 1 to 5 mg/kg, ip after 30 mins by paw pressure test; assay type: functional, organism-based
Outline: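 Male Sprague-Dawley rats, drug given ip in saline. Paw pressure test run before tail flick in each animal. Operator blinded to treatment. Rats with pre-drug responses above 75% of cut-off excluded. Read-out taken 30 min post-injection. Statistics by Mann-Whitney U-test.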

[2] = biological target: Mu-type opioid receptor (Rattus norvegicus) (UniProt P33535); details: HEK293
Mu-type opioid receptor (Rattus norvegicus), sequence (P33535 whole entry): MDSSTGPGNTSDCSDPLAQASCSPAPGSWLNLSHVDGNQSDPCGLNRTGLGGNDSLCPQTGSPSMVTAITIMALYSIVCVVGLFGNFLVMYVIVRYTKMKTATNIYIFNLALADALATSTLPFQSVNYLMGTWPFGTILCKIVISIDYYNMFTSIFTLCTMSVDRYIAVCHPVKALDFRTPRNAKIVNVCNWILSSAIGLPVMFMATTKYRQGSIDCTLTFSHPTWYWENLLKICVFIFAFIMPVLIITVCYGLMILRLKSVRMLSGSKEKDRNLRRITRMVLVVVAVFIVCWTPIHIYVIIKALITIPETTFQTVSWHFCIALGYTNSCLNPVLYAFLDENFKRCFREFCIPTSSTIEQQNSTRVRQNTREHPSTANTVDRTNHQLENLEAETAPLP

Rattus norvegicus [3] = experiment: Antinociceptive activity in Sprague-Dawley rat at 0.5 mg/kg, ip after 15 mins by tail flick test; assay type: functional; details: route intraperitoneal
Outline: (§1)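 Male Sprague-Dawley rats, housed singly at 21 °C on a 12 h light-dark cycle, tested in the light phase. Drug given ip in saline (100-500 µL). Tail flick: radiant heat from a 300 W bulb focused on the tail tip, withdrawal latency recorded. Pre-drug responders above 75% of cut-off excluded. Testing was blinded. Results are %MPE at 15 and 30 min and duration (h), mean of 12 animals, Mann-Whitney U-test.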

Rattus norvegicus [4] = experiment: Antinociceptive activity in Sprague-Dawley rat at 0.1 mg/kg, ip administered once daily for 9 days measured daily after 30 mins by tail flick test; assay type: functional; details: route intraperitoneal
Outline: (§2)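 Separate groups of male Sprague-Dawley rats (250-300 g) dosed ip once daily for 9 consecutive days. Tail flick latency (radiant heat to tail tip) measured daily 30 min after each injection. Response expressed as %MPE.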

Rattus norvegicus [5] = experiment: Antinociceptive activity in Sprague-Dawley rat at 0.2 mg/kg, ip after 15 mins by tail flick test; assay type: functional; details: route intraperitoneal; outline: as §1
Rattus norvegicus [6] = experiment: Antinociceptive activity in Sprague-Dawley rat at 0.05 mg/kg, ip after 15 mins by tail flick test; assay type: functional; details: route intraperitoneal; outline: as §1
Rattus norvegicus [7] = experiment: Antinociceptive activity in Sprague-Dawley rat assessed as duration of antinociception at 5 mg/kg, ip by tail flick test; assay type: functional; details: route intraperitoneal; outline: as §1
Rattus norvegicus [8] = experiment: Antinociceptive activity in Sprague-Dawley rat at 5 mg/kg, ip after 15 mins by tail flick test; assay type: functional; details: route intraperitoneal; outline: as §1
Rattus norvegicus [9] = experiment: Antinociceptive activity in Sprague-Dawley rat at 1 mg/kg, ip administered once daily for 9 days measured daily after 30 mins by tail flick test; assay type: functional; details: route intraperitoneal; outline: as §2
Rattus norvegicus [10] = experiment: Antinociceptive activity in Sprague-Dawley rat assessed as effect on mechanical nociceptive threshold at 1 to 5 mg/kg, ip by paw pressure test in presence of naloxone; assay type: functional, organism-based
Outline: (§3)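 Antinociception in male Sprague-Dawley rats given drug ip in saline and measured by tail flick or paw pressure. Reversal tested with naloxone, stated as 5 mg/kg ip in the table footnote and as 0.1 mg/kg in the text.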

Rattus norvegicus [11] = experiment: Antinociceptive activity in Sprague-Dawley rat at 0.01 mg/kg, ip after 30 mins by tail flick test; assay type: functional; details: route intraperitoneal; outline: as §1
Rattus norvegicus [12] = experiment: Antinociceptive activity in Sprague-Dawley rat assessed as duration of antinociception at 0.01 mg/kg, ip by tail flick test; assay type: functional; details: route intraperitoneal; outline: as §1
Rattus norvegicus [13] = experiment: Antinociceptive activity in Sprague-Dawley rat at 0.02 mg/kg, ip after 15 mins by tail flick test; assay type: functional; details: route intraperitoneal; outline: as §1
Rattus norvegicus [14] = experiment: Antinociceptive activity in Sprague-Dawley rat at 0.05 mg/kg, ip after 30 mins by tail flick test; assay type: functional; details: route intraperitoneal; outline: as §1
Rattus norvegicus [15] = experiment: Antinociceptive activity in ip dosed Sprague-Dawley rat at after 30 mins by tail flick test; assay type: functional, organism-based; outline: as §1
Rattus norvegicus [16] = experiment: Antinociceptive activity in Sprague-Dawley rat at 0.05 mg/kg, ip administered once daily for 9 days measured daily after 30 mins by tail flick test; assay type: functional; details: route intraperitoneal; outline: as §2
Rattus norvegicus [17] = organism: Rattus norvegicus; experiment: Toxicity in Sprague-Dawley rat assessed as body weight loss; assay type: organism-based; details: in vivo
Rattus norvegicus [18] = experiment: Antinociceptive activity in Sprague-Dawley rat at 5 mg/kg, ip administered once daily for 9 days measured daily after 30 mins by tail flick test; assay type: functional; details: route intraperitoneal; outline: as §2
Rattus norvegicus [19] = experiment: Antinociceptive activity in Sprague-Dawley rat assessed as duration of antinociception at 1 mg/kg, ip by tail flick test; assay type: functional; details: route intraperitoneal; outline: as §1
Rattus norvegicus [20] = experiment: Antinociceptive activity in Sprague-Dawley rat at 0.5 mg/kg, ip after 30 mins by tail flick test; assay type: functional; details: route intraperitoneal; outline: as §1
Rattus norvegicus [21] = experiment: Antinociceptive activity in Sprague-Dawley rat assessed as duration of antinociception at 0.5 mg/kg, ip by tail flick test; assay type: functional; details: route intraperitoneal; outline: as §1
Rattus norvegicus [22] = experiment: Antinociceptive activity in Sprague-Dawley rat at 1 mg/kg, ip after 15 mins by tail flick test; assay type: functional; details: route intraperitoneal; outline: as §1
Rattus norvegicus [23] = experiment: Toxicity in Sprague-Dawley rat assessed as depression of mean arterial blood pressure at 1 mg/kg, iv administered for 60 secs measured for 30 mins; assay type: organism-based; set-up: dose 1 mg/kg, route intravenous; details: in vivo, 0.5 h
Outline: (§4)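 Male Sprague-Dawley rats (250-300 g) under urethane anaesthesia (1.25 g/kg ip), kept at 37 °C, tracheotomised, with carotid and jugular cannulae. After ≥1 h stabilisation and a saline infusion, drug was given iv in saline over 60 ± 20 s. MAP, SAP, DAP and HR recorded for 30 min as % change from time zero. Student's t test and Newman-Keuls.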

Rattus norvegicus [24] = experiment: Antinociceptive activity in Sprague-Dawley rat at 0.1 mg/kg, ip after 30 mins by tail flick test; assay type: functional; details: route intraperitoneal; outline: as §1
Rattus norvegicus [25] = experiment: Antinociceptive activity in Sprague-Dawley rat assessed as duration of antinociception at 0.02 mg/kg, ip by tail flick test; assay type: functional; details: route intraperitoneal; outline: as §1
Rattus norvegicus [26] = experiment: Antinociceptive activity in Sprague-Dawley rat at 5 mg/kg, ip after 30 mins by tail flick test; assay type: functional; details: for MPE: route intraperitoneal; outline: as §1
Rattus norvegicus [27] = experiment: Antinociceptive activity in Sprague-Dawley rat assessed as duration of antinociception at 0.2 mg/kg, ip by tail flick test; assay type: functional; details: route intraperitoneal; outline: as §1
Rattus norvegicus [28] = experiment: Antinociceptive activity in Sprague-Dawley rat at 0.01 to 5 mg/kg, ip by tail flick test in presence of naloxone; assay type: functional, organism-based; outline: as §3
Rattus norvegicus [29] = experiment: Antinociceptive activity in Sprague-Dawley rat assessed as duration of antinociception at 0.1 mg/kg, ip by tail flick test; assay type: functional; details: route intraperitoneal; outline: as §1
Rattus norvegicus [30] = experiment: Antinociceptive activity in Sprague-Dawley rat at 0.1 mg/kg, ip after 15 mins by tail flick test; assay type: functional; details: route intraperitoneal; outline: as §1
Rattus norvegicus [31] = experiment: Toxicity in Sprague-Dawley rat assessed as depression of heart rate at 1 mg/kg, iv administered for 60 secs measured for 30 mins; assay type: organism-based; set-up: dose 1 mg/kg, route intravenous; details: in vivo, 0.5 h; outline: as §4
Rattus norvegicus [32] = experiment: Antinociceptive activity in Sprague-Dawley rat at 0.02 mg/kg, ip after 30 mins by tail flick test; assay type: functional; details: route intraperitoneal; outline: as §1
Rattus norvegicus [33] = experiment: Antinociceptive activity in Sprague-Dawley rat at 1 mg/kg, ip after 30 mins by tail flick test; assay type: functional; details: for MPE: route intraperitoneal; outline: as §1
Rattus norvegicus [34] = experiment: Antinociceptive activity in Sprague-Dawley rat at 0.2 mg/kg, ip after 30 mins by tail flick test; assay type: functional; details: route intraperitoneal; outline: as §1
Rattus norvegicus [35] = experiment: Antinociceptive activity in Sprague-Dawley rat assessed as duration of antinociception at 0.05 mg/kg, ip by tail flick test; assay type: functional; details: route intraperitoneal; outline: as §1
Rattus norvegicus [36] = experiment: Toxicity in Sprague-Dawley rat assessed as depression of heart rate at 5 mg/kg, iv administered for 60 secs measured for 30 mins; assay type: organism-based; set-up: dose 5 mg/kg, route intravenous; details: in vivo, 0.5 h; outline: as §4
Rattus norvegicus [37] = experiment: Toxicity in Sprague-Dawley rat assessed as depression of mean arterial blood pressure at 5 mg/kg, iv administered for 60 secs measured for 30 mins; assay type: organism-based; set-up: dose 5 mg/kg, route intravenous; details: in vivo, 0.5 h; outline: as §4

CN1CC[C@]23c4c5ccc(O)c4O[C@H]2[C@@H](O)C=C[C@H]3[C@H]1C5
Activity (Rattus norvegicus [1]): Active | KiH [2]: 2.5 nM | KiL [2]: 113 nM

CN1CC[C@]23c4c5ccc(O)c4O[C@H]2[C@@H](O[C@H]2O[C@H](CO)[C@@H](O)[C@H](O)[C@@H]2O)C=C[C@H]3[C@H]1C5
MPE (Rattus norvegicus [3]): 54% | Activity (Rattus norvegicus [4]): 100% | MPE (Rattus norvegicus [5]): 57% | MPE (Rattus norvegicus [6]): 56% | Time (Rattus norvegicus [7]): 5 h | MPE (Rattus norvegicus [8]): 83% | MPE (Rattus norvegicus [9]): 100% | Activity (Rattus norvegicus [10]): inactive | MPE (Rattus norvegicus [11]): 22% | Activity (Rattus norvegicus [1]): Active | Time (Rattus norvegicus [12]): 2 h | MPE (Rattus norvegicus [13]): 19% | MPE (Rattus norvegicus [14]): 84% | IC50 (Rattus norvegicus [15]): 0.02 mg/kg | MPE (Rattus norvegicus [16]): 55% | Activity (Rattus norvegicus [17]): Non-toxic | MPE (Rattus norvegicus [18]): 100% | Time (Rattus norvegicus [19]): 5 h | MPE (Rattus norvegicus [20]): 100% | Time (Rattus norvegicus [21]): 5 h | MPE (Rattus norvegicus [22]): 56% | Activity (Rattus norvegicus [23]): Non-toxic | MPE (Rattus norvegicus [24]): 100% | KiH [2]: 1.7 nM | KiL [2]: 55 nM | Time (Rattus norvegicus [25]): 3.5 h | MPE (Rattus norvegicus [26]): 100% | Time (Rattus norvegicus [27]): 5 h | Activity (Rattus norvegicus [28]): inactive | Time (Rattus norvegicus [29]): 5 h | MPE (Rattus norvegicus [30]): 50% | Activity (Rattus norvegicus [31]): Non-toxic | MPE (Rattus norvegicus [32]): 51% | MPE (Rattus norvegicus [33]): 100% | MPE (Rattus norvegicus [34]): 100% | Time (Rattus norvegicus [35]): 5 h

CN1CC[C@]23c4c5ccc(O)c4O[C@H]2[C@@H](O)C=C[C@H]3[C@H]1C5 [MORPHINE]
Activity (Rattus norvegicus [36]): Toxic | Activity (Rattus norvegicus [37]): Toxic | Activity (Rattus norvegicus [23]): Non-toxic | MPE (Rattus norvegicus [33]): 35%

CN1CC[C@]23c4c5ccc(O)c4O[C@H]2[C@@H](O)C=C[C@H]3[C@H]1C5.CN1CC[C@]23c4c5ccc(O)c4O[C@H]2[C@@H](O)C=C[C@H]3[C@H]1C5.O=S(=O)(O)O
Time (Rattus norvegicus [7]): 2.5 h | MPE (Rattus norvegicus [8]): 45% | MPE (Rattus norvegicus [26]): 72%

CN1CC[C@]23c4c5ccc(O)c4O[C@H]2[C@@H](O[C@@H]2O[C@H](C(=O)O)[C@@H](O)[C@H](O)[C@H]2O)C=C[C@H]3[C@H]1C5
Activity (Rattus norvegicus [1]): Active | Activity (Rattus norvegicus [26]): Active | Activity (Rattus norvegicus [33]): Active
